Source: PubChem BioAssay
hERG protect: compounds protecting human hERG from proarrhythmic drug block | Q12809 | CHO-hERG, FluxOR thallium flux, dofetilide IC70 present | activation (rescue from dofetilide block), less the hit threshold, % at 10 µM | 310,000 tested, 0.51% active;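 active = activation above the mean of controls blocked by dofetilide plus 5 SD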;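 also: thallium influx through hERG after potassium depolarization seen as dye fluorescence rise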
Target sequence (Q12809 whole entry, looked up): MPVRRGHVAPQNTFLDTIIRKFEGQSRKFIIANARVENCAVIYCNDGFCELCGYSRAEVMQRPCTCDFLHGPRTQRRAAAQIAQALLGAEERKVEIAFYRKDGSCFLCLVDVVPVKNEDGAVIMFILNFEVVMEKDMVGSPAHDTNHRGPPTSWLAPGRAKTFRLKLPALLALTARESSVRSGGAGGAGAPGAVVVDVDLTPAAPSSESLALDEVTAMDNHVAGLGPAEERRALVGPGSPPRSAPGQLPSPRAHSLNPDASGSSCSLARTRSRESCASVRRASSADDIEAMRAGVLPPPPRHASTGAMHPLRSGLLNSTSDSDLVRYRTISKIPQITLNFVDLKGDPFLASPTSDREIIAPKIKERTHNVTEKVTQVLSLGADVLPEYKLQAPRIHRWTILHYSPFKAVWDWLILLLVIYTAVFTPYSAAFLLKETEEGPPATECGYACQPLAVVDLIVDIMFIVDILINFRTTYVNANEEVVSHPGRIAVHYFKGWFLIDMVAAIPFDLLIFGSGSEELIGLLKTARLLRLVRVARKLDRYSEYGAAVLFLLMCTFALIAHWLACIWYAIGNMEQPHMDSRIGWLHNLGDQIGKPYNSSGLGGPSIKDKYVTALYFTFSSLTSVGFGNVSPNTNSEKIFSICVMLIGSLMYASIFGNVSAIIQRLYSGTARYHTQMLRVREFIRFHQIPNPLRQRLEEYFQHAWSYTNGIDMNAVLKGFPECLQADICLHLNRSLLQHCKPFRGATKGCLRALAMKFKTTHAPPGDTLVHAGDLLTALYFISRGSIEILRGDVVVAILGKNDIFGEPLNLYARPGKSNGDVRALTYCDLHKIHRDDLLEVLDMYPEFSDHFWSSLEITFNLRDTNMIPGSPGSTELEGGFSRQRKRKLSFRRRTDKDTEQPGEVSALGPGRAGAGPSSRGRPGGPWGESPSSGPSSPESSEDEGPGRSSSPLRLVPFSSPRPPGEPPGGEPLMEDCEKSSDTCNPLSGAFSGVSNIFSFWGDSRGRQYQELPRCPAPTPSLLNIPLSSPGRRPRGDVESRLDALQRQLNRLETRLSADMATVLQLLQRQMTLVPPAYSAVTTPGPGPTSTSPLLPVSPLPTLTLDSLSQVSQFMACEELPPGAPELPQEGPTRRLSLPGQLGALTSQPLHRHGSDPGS
KCNK3 block: human KCNK3 channel inhibition, primary screen; O14649; CHO-KCNK3 thallium flux, FluxOR fluorescence; active compounds read low; B-score at 10 µM; 340,000 tested, 0.84% active; AID 602410;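 active = B-score under library mean minus 4 SD, starting fluorescence ratio at most library mean plus 5 SD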;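 also: more negative B-score means stronger inhibition of thallium flux through KCNK3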
KCNK9 inh: blocks the human KCNK9 two-pore domain potassium channel. Q9NPC2. HEK293 KCNK9, FluxOR thallium flux fluorescence; active compounds read low. B-score at 10 µM. 310,000 tested, 1.2% active. AID 488922;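 active = ratio B-score over 3 SD below the library mean, with starting fluorescence within 5 SD of its mean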;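 also: negative B-score means less thallium flux so channel inhibition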
KCNQ1 block: inhibitors of human KCNQ1 potassium channel. P51787. CHO-K1 KCNQ1, FluxOR thallium flux fluorescence; active compounds read high. B-score at 10 µM. 310,000 tested, 1.3% active;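 active = compounds whose thallium flux B-score, printed positive for inhibition, exceeds three library SD while starting fluorescence stays within three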;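 also: channel opened by potassium depolarization with thallium stimulus after 20 min compound exposure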
KCNQ1 pot: potentiators or activators of human KCNQ1 potassium channel; P51787; CHO-K1 KCNQ1, thallium flux FluxOR fluorescence; active compounds read high; B-score at 10 µM; 310,000 tested, 0.35% active; AID 2648;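 active = fluorescence ratio B-score, a plate-corrected score, at least three library SD, with initial intensity B-score within 5 SD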
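assay system = CHO-K1 cells stably expressing KCNQ1 | medium = assay buffer, equal DMSO in all wells | timing = 37 °C overnight plating, 90-min dark dye load, 20-min compound pretreatment | measured by = kinetic FluxOR thallium fluorescence, 10-s 1-Hz baseline, 110-s post-stimulus read | measure = fluorescence change relative to baseline, converted to B score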
KCNK9 block conf: confirmation of human KCNK9 potassium channel inhibitors; shares compounds with KCNK9 inh; HEK293 KCNK9 cells, FluxOR thallium flux fluorescence; AID 492992; 4,900 tested, 43% active; inhibition, % at 10 µM;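 active = thallium signal inhibited by more than 5 SD of the compound-free buffer control wells, on both duplicate plates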;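 also: 0% = assay buffer control wells without compound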
Kir21 sel: mouse Kir2.1 off-target activity of KCNK9 modulators; shares compounds with KCNK9 inh; Kir2.1 cells, FluxOR thallium flux fluorescence; inhibition, % at 10 µM; 4,900 tested, 4% active;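 active = thallium signal drop more than 5 SD beyond the mean of the no-compound control wells, seen in both duplicate plates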;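 also: signal is fluorescence rise after thallium addition divided by baseline fluorescence; plate controls were assay buffer only for no effect and full block by chlorpromazine control for full effect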
HEK293 Tl ctr: second check of KCNK9 modulator effects in non-induced HEK293 cells. shares compounds with KCNK9 inh. FluxOR thallium flux. inhibition, % at 10 µM. 4,900 tested, 40% active. AID 492997;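 active = thallium signal drop beyond 5 SD of the untreated control mean, on both duplicate plates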;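 also: plate controls were buffer only IC0 wells for no effect and SID17386958 at its maximal inhibitory level for full effect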
* hit, by the source's call; i = inactive; / = no result given. An excerpt weighted towards active compounds, which were near 3.1% of everything screened.

SMILES	hERG protect	KCNK3 block	KCNK9 inh	KCNQ1 block	KCNQ1 pot	KCNK9 block conf	Kir21 sel	HEK293 Tl ctr
O=C(Nc1ccc2c(c1)OCCO2)C1CCCN1C(=O)Nc1ccc(F)cc1 (centres undefined)	-3	i	i	i	i	/	/	/
COc1nc(SC)nc(Cl)c1Cc1ccc(OC(C)C)cc1	-7	i	i	i	i	i	i	26%*
COc1ccc(-c2[nH]ncc2[C@@H]2C[C@H]3CN(Cc4ccccc4C)C(=O)[C@]34CCCN24)cc1	-9	i	i	i	i	i	i	i
COc1ccc2nc(SCC(=O)Nc3ccc4c(c3)CCC4)[nH]c2c1	-12	i	i	i	i	i	i	i
O=C(Nc1cccnc1)c1cc(-c2cccc(Cl)c2)on1	-2	i	i	i	i	/	/	/
CC(C)CN1CCC(=O)N(CCSc2ccc(Br)cc2)CC1	-6	i	i	i	i	i	i	i
Cc1ccc(NC(=O)CSc2nnc3ccc(-c4ccncc4)nn23)cc1	-3	i	i	i	i	/	/	/
CCn1nccc1C(=O)Nc1ccc(Cl)cn1	-8	i	i	i	i	/	/	/
O=C(Nc1cccc(Cl)c1N1CCCC1)c1ccc(Br)o1	-16	i	-9.3*	i	i	28%*	i	32%*
COc1ccc(C(=O)c2cccc(C(=O)c3ccc(OC)c(C)c3)c2)cc1C	-10	i	i	i	i	i	i	i
COc1ccccc1OCCOc1ccc(/C=C2\C(=N)N3N=C(S(C)(=O)=O)SC3=NC2=O)cc1	-26	i	i	i	i	i	i	i
CC1(NC(=O)c2cccc(S(=O)(=O)N3CCN(c4ccc(F)cc4)CC3)c2)CCS(=O)(=O)C1 (centres undefined)	-11	i	i	i	i	/	/	/
c1ccc(CN2CCN(c3nc(-c4ccccn4)nc4ccccc34)CC2)cc1	-6	i	i	i	i	/	/	/
CCc1ccc(-c2cc(C(=O)NCc3ccccn3)c3ccccc3n2)cc1	-16	i	i	i	i	/	/	/
COc1ccc(CN2CCC(CO)(Cc3ccccc3C(F)(F)F)CC2)c(F)c1	-15	i	i	i	i	i	i	i
N/C(Cc1ccc([N+](=O)[O-])cc1)=N\OC(=O)COc1cccc2ccccc12	-9	i	-8.3*	i	i	i	i	37%*
CC(C)[C@H](NC(=O)c1cccc(CN(Cc2ccccc2)C(=O)c2ccccc2)c1)C(=O)O	-8	i	i	i	i	/	/	/
O=[N+]([O-])c1cc(Cl)ccc1N1CCN(c2cccc(C(F)(F)F)c2)CC1	-15	i	-12*	i	i	75%*	i	51%*
CC(C)Oc1cccc(C(=O)C2CCCN(C(=O)c3ccc4c(c3)OCO4)C2)c1 (centres undefined)	-7	i	i	i	i	i	i	i
Cc1[nH]c(=O)[nH]c(=S)c1C(=O)Nc1ccc(Cl)c(Cl)c1	-2	i	i	i	i	/	/	/
NC(=O)SCC(=O)Nc1cccc(Cl)c1	0	i	-10*	i	i	58%*	i	36%*
O=C(CCSc1ccccc1Cl)Nc1cccc([N+](=O)[O-])c1	-15	i	i	i	i	i	i	30%*
CCCN(CC(=O)Nc1ccc(F)c(F)c1F)C(=O)Cc1ccc(OC)c(S(=O)(=O)N2CCOCC2)c1	/	i	/	/	/	/	/	/
CN(CC(=O)Nc1ccccc1Oc1ccccc1)Cc1ccccc1F	-20	i	-13*	i	i	78%*	47%*	42%*
c1ccc(-c2nnc3nc(N4CCCCC4)nc(N4CCCCC4)n23)cc1	/	i	/	/	/	/	/	/
SMILES	hERG protect	KCNK3 block	KCNK9 inh	KCNQ1 block	KCNQ1 pot	KCNK9 block conf	Kir21 sel	HEK293 Tl ctr
CCCN(CC(=O)Nc1ccc(C)cc1Br)CC(=O)Nc1ccc(F)c(F)c1F	-8	i	-9.9*	i	i	64%*	i	39%*
O=C(OC1CCOC1=O)c1cc(S(=O)(=O)N2CCOCC2)c(Cl)cc1Cl (centres undefined)	/	i	/	/	/	/	/	/
Cc1ccc(NC(=O)CSc2nc3ccccc3nc2N2CCCC2)cc1	-7	i	i	i	i	i	i	i
Cc1nc(SCC(=O)N2CCN(c3ccccc3)CC2)n[nH]1	-9	i	i	i	i	/	/	/
Cc1ccc(S(=O)(=O)N2CCCCC2)cc1NC(=O)c1cc(F)c(F)c(F)c1F	/	i	/	/	/	/	/	/
O=[N+]([O-])c1cc(F)cc(F)c1Nc1cc(F)cc(F)c1	/	i	/	/	/	/	/	/
O=C(c1cccs1)N1CCc2c([nH]c3ccccc23)C1c1ccccn1 (centres undefined)	-10	i	-9*	i	i	i	i	i
COc1cc(/C=C/C(=O)OCC(=O)N2CCC(Cc3ccccc3)CC2)ccc1O	-16	i	i	i	i	i	i	i
CCN1CCN(C(=O)c2cccc(OC3CCN(S(C)(=O)=O)CC3)c2)[C@@H](C)C1=O	-1	i	i	i	i	/	/	/
Cc1cc(O)c(C(C)C)cc1NC(=O)c1ccccc1Cl	-11	i	i	i	i	/	/	/
O=C(c1cc([N+](=O)[O-])ccc1Cl)N1c2ccccc2Sc2ccccc21	-12	i	-12*	i	i	61%*	i	45%*
CCNC(=O)c1cc(Cl)ccc1OC	-9	i	i	i	i	/	/	/
C[C@H]1CN([C@@H](C)CO)C(=O)c2cc(NC(=O)c3ccncc3)ccc2O[C@H]1CN(C)Cc1ccc(C(=O)O)cc1	/	i	/	/	/	/	/	/
COc1ccc(-c2noc(CN(C)CCC3CCCCO3)n2)cc1 (centres undefined)	-5	i	i	i	i	i	i	i
CCN(CCCn1c(SCC#N)nc2ccccc2c1=O)c1ccccc1	-15	-9.3*	-11*	i	i	44%*	i	28%*
CCn1nnnc1SCC(=O)Nc1sc(C)c(C)c1C#N	-6	i	i	i	i	/	/	/
Cc1ccc(C)c(Oc2cc(NN3CCCCC3)c([N+](=O)[O-])cc2[N+](=O)[O-])c1	-8	i	-11*	i	i	32%*	i	i
